Results: ChEMBL document CHEMBL5380838, “Novel Aryl Sulfonamide Derivatives as NLRP3 Inflammasome Inhibitors for the Potential Treatment of Cancer” (J Med Chem, 2023)
Each block holds one compound with its values, some of them ahead of it. Activity calls are given as the source filed them. No cut-off for these calls is given here.

Tests used:
[1] = biological target: NACHT, LRR and PYD domains-containing protein 3 (Mus musculus) (UniProt Q8R4B8); assay: Inhibition of NLRP3 inflammasome activation in LPS-treated mouse BMDM cells assessed as inhibition of Bz-ATP-stimulated IL-1beta release at 1 uM incubated for 30 mins followed by Bz-ATP stimulation for 30 mins by ELISA method relative to control; type: cell-based; settings: time 60.0 min
Outline: (§1)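 Mouse BMDMs, C57BL/6 bone marrow cells differentiated 7 days with M-CSF 10 ng/mL, seeded 5 × 10^5/well. Primed with LPS 1 µg/mL for 2 h, then compound 1 µM in serum-free medium for 30 min, then Bz-ATP 100 µM for 30 min. Supernatant IL-1β by ELISA in pg/mL and as percent inhibition. Mean ± SEM of three independent experiments in triplicate.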

[2] = biological target: NACHT, LRR and PYD domains-containing protein 3 (Mus musculus) (UniProt Q8R4B8); assay: Inhibition of NLRP3 inflammasome activation in LPS-treated mouse BMDM cells assessed as Bz-ATP-stimulated IL-1beta level at 1 uM incubated for 30 mins followed by Bz-ATP stimulation for 30 mins by ELISA method; type: cell-based; settings: time 60.0 min; outline: as §1
[3] = biological target: NACHT, LRR and PYD domains-containing protein 3 (Mus musculus) (UniProt Q8R4B8); assay: Inhibition of NLRP3 inflammasome activation in LPS-treated mouse BMDM cells assessed as inhibition of Bz-ATP-stimulated IL-1beta release at 1 uM incubated for 30 mins followed by Bz-ATP stimulation for 30 mins by ELISA method; type: cell-based; settings: time 60.0 min; outline: as §1
[4] = Metabolic stability in mouse liver microsomes assessed as half life measured per mg protein at 1 uM measured upto 60 mins by LC-MS/MS analysis; type: ADME, Microsome
Outline: (§2)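 Pooled human or CD-1 male mouse liver microsomes at 0.5 mg/mL with test compound 1 µM in 50 mM phosphate pH 7.4 and 3 mM MgCl2, preincubated 10 min at 37 °C. Percent parent remaining vs 0 min measured by LC-MS/MS. Cli = k/microsomal conc. × 1000; mean ± SD, n = 2.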

[5] = Metabolic stability in human liver microsomes assessed as half life measured per mg protein at 1 uM measured upto 60 mins by LC-MS/MS analysis; type: ADME, Microsome; outline: as §2
[6] = Metabolic stability in human liver microsomes assessed as intrinsic clearance measured per mg protein at 1 uM measured upto 60 mins by LC-MS/MS analysis; type: ADME, Microsome; settings: read-out: CLH; outline: as §2
[7] = Metabolic stability in mouse liver microsomes assessed as intrinsic clearance measured per mg protein at 1 uM measured upto 60 mins by LC-MS/MS analysis; type: ADME, Microsome; settings: read-out: CLH; outline: as §2

NACHT, LRR and PYD domains-containing protein 3 (Mus musculus), sequence (Q8R4B8 whole entry, the tested form may be a part): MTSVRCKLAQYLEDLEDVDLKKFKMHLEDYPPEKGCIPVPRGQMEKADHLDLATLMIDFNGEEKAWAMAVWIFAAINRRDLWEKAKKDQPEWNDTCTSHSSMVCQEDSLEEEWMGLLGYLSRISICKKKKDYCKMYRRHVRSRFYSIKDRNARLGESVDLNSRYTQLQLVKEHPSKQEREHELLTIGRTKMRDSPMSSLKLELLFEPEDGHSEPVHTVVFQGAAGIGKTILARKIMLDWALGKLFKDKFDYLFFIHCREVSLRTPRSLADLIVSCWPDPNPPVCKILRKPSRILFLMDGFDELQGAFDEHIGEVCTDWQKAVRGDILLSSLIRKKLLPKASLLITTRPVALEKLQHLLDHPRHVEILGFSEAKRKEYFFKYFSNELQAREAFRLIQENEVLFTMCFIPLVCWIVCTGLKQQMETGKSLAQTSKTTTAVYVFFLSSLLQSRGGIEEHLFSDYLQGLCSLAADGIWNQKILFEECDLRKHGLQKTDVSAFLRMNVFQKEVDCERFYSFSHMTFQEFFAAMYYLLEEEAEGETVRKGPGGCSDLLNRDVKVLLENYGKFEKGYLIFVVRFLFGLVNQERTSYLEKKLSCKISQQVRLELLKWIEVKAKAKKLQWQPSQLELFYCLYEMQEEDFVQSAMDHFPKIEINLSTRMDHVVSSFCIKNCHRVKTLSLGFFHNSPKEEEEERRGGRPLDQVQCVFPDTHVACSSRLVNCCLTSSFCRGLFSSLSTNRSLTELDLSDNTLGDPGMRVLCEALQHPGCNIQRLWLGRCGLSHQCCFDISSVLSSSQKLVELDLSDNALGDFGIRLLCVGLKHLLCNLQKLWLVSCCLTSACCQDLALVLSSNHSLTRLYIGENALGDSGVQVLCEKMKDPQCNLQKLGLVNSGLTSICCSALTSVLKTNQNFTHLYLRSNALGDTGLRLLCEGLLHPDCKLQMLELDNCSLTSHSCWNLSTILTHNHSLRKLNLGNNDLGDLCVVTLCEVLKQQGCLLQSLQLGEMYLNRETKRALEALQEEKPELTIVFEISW

Structure (SMILES): C[C@H](NS(=O)(=O)c1ccc([N+](=O)[O-])cc1)C(=O)Nc1c2c(cc3c1CCC3)CCC2
- inhibition [3]: inactive
- Activity [2]: 349 pg/mL

Structure (SMILES): Nc1ccc(S(=O)(=O)N[C@@H](Cc2ccccc2)C(=O)Nc2c3c(cc4c2CCC4)CCC3)cc1
- inhibition [1]: 38%
- Activity [2]: 175 pg/mL

Structure (SMILES): O=C(Nc1c2c(cc3c1CCC3)CCC2)[C@@H]1Cc2ccccc2CN1S(=O)(=O)c1ccc([N+](=O)[O-])cc1
- inhibition [1]: 53.7%
- Activity [2]: 131 pg/mL

Structure (SMILES): CC(C)[C@H](NS(=O)(=O)c1ccc(N)cc1)C(=O)Nc1c2c(cc3c1CCC3)CCC2
- inhibition [1]: 50.2%

Structure (SMILES): Nc1ccc(S(=O)(=O)N[C@H](C(=O)Nc2c3c(cc4c2CCC4)CCC3)c2ccccc2)cc1
- inhibition [1]: 16.1%
- Activity [2]: 237 pg/mL

Structure (SMILES): Nc1ccc(S(=O)(=O)NCC(=O)Nc2c3c(cc4c2CCC4)CCC3)cc1
- inhibition [3]: inactive
- Activity [2]: 348 pg/mL

Structure (SMILES): O=C(CCNS(=O)(=O)c1ccc([N+](=O)[O-])cc1)Nc1c2c(cc3c1CCC3)CCC2
- inhibition [1]: 36.5%
- Activity [2]: 180 pg/mL

Structure (SMILES): CCOc1ccc2ccc(=O)oc2c1
- microsomal CLint at 1 µM [6]: 168 µL/min/mg
- half-life at 1 µM [4]: 3.3 min
- half-life at 1 µM [5]: 8.3 min
- microsomal CLint at 1 µM [7]: 422 µL/min/mg

Structure (SMILES): O=C(CNS(=O)(=O)c1ccc([N+](=O)[O-])cc1)Nc1c2c(cc3c1CCC3)CCC2
- inhibition [3]: inactive
- Activity [2]: 344 pg/mL

Structure (SMILES): O=C(Nc1c2c(cc3c1CCC3)CCC2)[C@@H]1CCCCN1S(=O)(=O)c1ccc([N+](=O)[O-])cc1
- inhibition [1]: 52.4%
- Activity [2]: 135 pg/mL

Structure (SMILES): Nc1ccc(S(=O)(=O)N2CCC[C@H]2C(=O)Nc2c3c(cc4c2CCC4)CCC3)cc1
- inhibition [1]: 41.6%
- Activity [2]: 165 pg/mL

Structure (SMILES): O=C(Nc1c2c(cc3c1CCC3)CCC2)[C@H](CNS(=O)(=O)c1ccc([N+](=O)[O-])cc1)c1ccccc1
- inhibition [1]: 44.8%
- Activity [2]: 156 pg/mL

Structure (SMILES): CC(C)[C@@H](NS(=O)(=O)c1ccc(N)cc1)C(=O)Nc1c2c(cc3c1CCC3)CCC2
- inhibition [1]: 25.1%

Now from value to compound:

- inhibition [1]: 49.5%
- Activity [2]: 143 pg/mL
Structure (SMILES): O=C(Nc1c2c(cc3c1CCC3)CCC2)[C@@H](Cc1ccccc1)NS(=O)(=O)c1ccc([N+](=O)[O-])cc1

- inhibition [1]: 53.9%
- Activity [2]: 131 pg/mL
Structure (SMILES): CC(C)C[C@H](NS(=O)(=O)c1ccc([N+](=O)[O-])cc1)C(=O)Nc1c2c(cc3c1CCC3)CCC2

- half-life at 1 µM [4]: 7.3 min
- half-life at 1 µM [5]: 47 min
Structure (SMILES): CC(C)NCC(O)COc1cccc2ccccc12 (stereo not given) [PROPRANOLOL]

- inhibition [1]: 25.7%
- Activity [2]: 210 pg/mL
Structure (SMILES): O=C(Nc1c2c(cc3c1CCC3)CCC2)[C@@H]1CCCN1S(=O)(=O)c1ccc([N+](=O)[O-])cc1

- inhibition [1]: 25.4%
- Activity [2]: 211 pg/mL
Structure (SMILES): Nc1ccc(S(=O)(=O)N2CCCC[C@H]2C(=O)Nc2c3c(cc4c2CCC4)CCC3)cc1

- inhibition [1]: 17.3%
Structure (SMILES): C[C@H](NS(=O)(=O)c1ccc(N)cc1)C(=O)Nc1c2c(cc3c1CCC3)CCC2

- inhibition [1]: 28.4%
- Activity [2]: 203 pg/mL
Structure (SMILES): NCCCC[C@H](NS(=O)(=O)c1ccc(N)cc1)C(=O)Nc1c2c(cc3c1CCC3)CCC2

- inhibition [1]: 47.5%
- Activity [2]: 149 pg/mL
Structure (SMILES): NCCCC[C@H](NS(=O)(=O)c1ccc([N+](=O)[O-])cc1)C(=O)Nc1c2c(cc3c1CCC3)CCC2

- inhibition [1]: 46.4%
- Activity [2]: 152 pg/mL
Structure (SMILES): Nc1ccc(S(=O)(=O)N[C@H](Cc2ccccc2)C(=O)Nc2c3c(cc4c2CCC4)CCC3)cc1

- inhibition [1]: 22.3%
- Activity [2]: 220 pg/mL
Structure (SMILES): Nc1ccc(S(=O)(=O)NCCC(=O)Nc2c3c(cc4c2CCC4)CCC3)cc1

- inhibition [1]: 19.8%
- Activity [2]: 227 pg/mL
Structure (SMILES): O=C(Nc1c2c(cc3c1CCC3)CCC2)[C@H](Cc1ccccc1)NS(=O)(=O)c1ccc([N+](=O)[O-])cc1

- inhibition [1]: 31.5%
- Activity [2]: 194 pg/mL
Structure (SMILES): CC(C)C[C@H](NS(=O)(=O)c1ccc(N)cc1)C(=O)Nc1c2c(cc3c1CCC3)CCC2

- inhibition [1]: 34.7%
Structure (SMILES): O=C(Nc1c2c(cc3c1CCC3)CCC2)[C@H](Cc1ccc(O)cc1)NS(=O)(=O)c1ccc([N+](=O)[O-])cc1
